Laboratory results as given in ChEMBL document CHEMBL1157669, “New oligo-beta-(1,3)-glucan derivatives as immunostimulating agents” (Bioorg Med Chem, 2010).
Active and inactive are the calls of the source. The calls are words filed in the database; no cut-off is given here.

Key:
Caco-2 = experiment: Cytotoxicity against human Caco-2 cells assessed as effect on cell growth at 0.1 to 25 uM after 24 to 48 hrs by Hoechst 3342 staining-based imaging analysis; details: caco-2, 25 µM
In short: (§1)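 Human tumour lines (liver, colon, prostate, breast, lung) and resting normal diploid skin fibroblasts were grown per supplier guidance. 4×10³ cells/well attached for 24 h, then were exposed to increasing compound concentrations for 1 and 2 days. Cells were fixed in 4% paraformaldehyde, nuclei stained with Hoechst 3342, and counted by automated imaging from four pictures per well.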

HCT-116 = experiment: Cytotoxicity against human HCT116 cells assessed as effect on cell growth at 0.1 to 25 uM after 24 to 48 hrs by Hoechst 3342 staining-based imaging analysis; details: hct-116, 25 µM; in short: as §1
[1] = Cytotoxicity against human HuH7 cells assessed as effect on cell growth at 0.1 to 25 uM after 24 to 48 hrs by Hoechst 3342 staining-based imaging analysis; details: huh-7, 25 µM; in short: as §1
[2] = Cytotoxicity against human NCI/ADR cells assessed as effect on cell growth at 0.1 to 25 uM after 24 to 48 hrs by Hoechst 3342 staining-based imaging analysis; in short: as §1
PC-3 = experiment: Cytotoxicity against human PC3 cells assessed as effect on cell growth at 0.1 to 25 uM after 24 to 48 hrs by Hoechst 3342 staining-based imaging analysis; details: pc-3, 25 µM; in short: as §1
[3] = Cytotoxicity against human skin fibroblast assessed as effect on cell growth at 0.1 to 25 uM after 24 to 48 hrs by Hoechst 3342 staining-based imaging analysis; in short: as §1
Mus musculus [4] = experiment: Immunostimulatory activity in BALB/c mouse assessed as increase in granulocyte count in peripheral blood at 100 ug, ip after 24 hrs; assay type: functional, organism-based
Mus musculus [5] = experiment: Immunostimulatory activity in BALB/c mouse assessed as decrease in lymphocyte count in peripheral blood at 100 ug, ip after 24 hrs; assay type: functional, organism-based
Mus musculus [6] = experiment: Immunostimulatory activity in BALB/c mouse assessed as influx of macrophages into peritoneal cavity at 100 ug, ip after 24 hrs; assay type: functional, organism-based
In short: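 Female BALB/c mice (6–8 weeks) got one ip injection of sample. Peritoneal cavity cells were collected and percentages of macrophages, lymphocytes and mast cells scored. Values are the mean of three independent experiments ± SD.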

Mus musculus [7] = experiment: Immunostimulatory activity in BALB/c mouse assessed as induction of peripheral blood monocyte phagocytosis at 100 ug, ip after 24 hrs; assay type: functional, organism-based
In short: (§2)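 Female BALB/c mice (6–8 weeks) were injected ip with oligosaccharide 24 h before the test. Heparinised (5 IU/mL) orbital plexus blood was incubated with synthetic HEMA microspheres. Two smears from two parallel samples were stained with Accustain. Monocytes and granulocytes holding three or more particles were scored positive. Mean ± SD; P <0.05.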

Mus musculus [8] = experiment: Immunostimulatory activity in BALB/c mouse assessed as induction of peripheral blood granulocyte phagocytosis at 100 ug, ip after 24 hrs; assay type: functional, organism-based; in short: as §2
Mus musculus [9] = experiment: Immunostimulatory activity in BALB/c mouse assessed as induction of peritoneal macrophage phagocytosis at 100 ug, ip after 24 hrs; assay type: functional, organism-based
In short: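 Oligosaccharide was given ip to female BALB/c mice (6–8 weeks) 24 h before harvest. Peritoneal macrophages were isolated, diluted to 1×10⁷ in RPMI-1640 with 5% fetal calf serum, and incubated with HEMA microspheres. Smears were stained with Accustain, and phagocytosis was scored with differential counts; cells with three or more particles counted positive.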

Mus musculus [10] = species: Mus musculus; experiment: Immunostimulatory activity in BALB/c mouse splenocytes assessed as induction of IL2 production at 100 ug after 72 hrs; assay type: functional, organism-based; details: Splenocyte
In short: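 Spleen cells came from female BALB/c mice (6–8 weeks) injected ip with oligosaccharide; controls were PBS-injected mice. Cells were plated at 2×10⁶/mL in RPMI-1640 with 5% FCS, with Concanavalin A added to positive-control wells. After 72 h at 37 °C and 5% CO₂, supernatant IL-2 was measured with a Quantikine mouse IL-2 kit. Mean of three independent experiments ± SD.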

Row | Structure (SMILES) | Activity (Caco-2) | Activity (HCT-116) | Activity [1] | Activity [2] | Activity (PC-3) | Activity [3] | Activity (Mus musculus [4]) | Activity (Mus musculus [5]) | Activity (Mus musculus [6]) | Activity (Mus musculus [7]) | Activity (Mus musculus [8]) | Activity (Mus musculus [9]) | Activity (Mus musculus [10])
1 | OC[C@H]1O[C@@H](O[C@@H]2[C@@H](O)[C@H](O[C@@H]3[C@@H](O)[C@H](O[C@@H]4[C@@H](O)[C@H](O[C@@H]5[C@@H](O)[C@H](O[C@H]6[C@H](O)[C@@H](CO)OC(O)[C@H]6O)O[C@H](CO)[C@H]5O)O[C@H](CO)[C@H]4O)O[C@H](CO)[C@H]3O)O[C@H](CO)[C@H]2O)[C@H](O)[C@@H](O)[C@@H]1O (some centres not stated) | Non-toxic | Non-toxic | Non-toxic | Non-toxic | Non-toxic | Non-toxic | Active | Active | Active | Active | Active | Active | 
2 | OC[C@H]1O[C@@H](O[C@@H]2[C@@H](O)[C@H](O[C@@H]3[C@@H](O)[C@H](O[C@@H]4[C@@H](O)[C@H](O[C@@H]5[C@@H](O)[C@H](O[C@@H]6[C@@H](O)[C@H](O[C@@H]7[C@@H](O)[C@H](O)O[C@H](CO)[C@H]7O)O[C@H](CO)[C@H]6O)O[C@H](CO)[C@H]5O)O[C@H](CO)[C@H]4O)O[C@H](CO)[C@H]3O)O[C@H](CO)[C@H]2O)[C@H](O)[C@@H](O)[C@@H]1O |  |  |  |  |  |  | Active | Active | Active | Active | Active | Active | 
3 | OC[C@H]1O[C@@H](O[C@@H]2[C@@H](O)[C@H](O[C@@H]3[C@@H](O)[C@H](O[C@@H]4[C@@H](O)[C@H](O[C@@H]5[C@@H](O)[C@H](O)O[C@H](CO)[C@H]5O)O[C@H](CO)[C@H]4O)O[C@H](CO)[C@H]3O)O[C@H](CO)[C@H]2O)[C@H](O)[C@@H](O)[C@@H]1O |  |  |  |  |  |  | Active | Active | Active | Active | Active | Active | 
4 | OC[C@H]1O[C@@H](O[C@@H]2[C@@H](O)[C@H](O[C@@H]3[C@@H](O)[C@H](O[C@@H]4[C@@H](O)[C@H](O[C@H]5[C@H](O)[C@@H](CO)OC(O)[C@H]5O)O[C@H](CO)[C@H]4O)O[C@H](CO)[C@H]3O)O[C@H](CO)[C@H]2O)[C@H](O)[C@@H](O)[C@@H]1O (some centres not stated) | Non-toxic | Non-toxic | Non-toxic | Non-toxic | Non-toxic | Non-toxic | Active | Active | Active | Active | Active | Active | Active
